Laboratory results from ChEMBL document CHEMBL1914352, “Design, synthesis, docking, and biological evaluation of novel diazide-containing isoxazole- and pyrazole-based histone deacetylase probes” (J Med Chem, 2011).
Each block holds one compound with its values, some of them ahead of it. The source made the active and inactive calls. The rule behind the calls is not given here.

What was measured:
[1] = target: Matrix metalloproteinase-14 (Homo sapiens, UniProt P50281); test: Inhibition of MMP14
Stromelysin-1 = Stromelysin-1 (Homo sapiens, UniProt P08254); test: Inhibition of MMP3
HepG2 [2] = test: Induction of apoptosis in human HepG2 cells assessed as hyperacetylation of p53 after 24 hrs by Western blot analysis; assay type: functional, cell-based
Summary of the method: (§1)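 HepG2 cells are seeded at 2.7×10^5 cells/well in D7 medium (DMEM, 7% FBS), refed after 24 h, and after 1 h at 37 °C treated with DMSO or 1, 5 or 10 µM inhibitor. Lysis is in ice-cold 1% CHAPSO buffer (50 mM Hepes pH 7.4), 45 min at 4 °C. Immunoblots are probed for cleaved caspase 3 Asp175, acetyl-Lys373 p53, total p53 and GAPDH, detected by chemiluminescence, with band densitometry.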

HepG2 [3] = test: Induction of apoptosis in human HepG2 cells assessed as cleavage of caspase 3 at 1 to 10 uM after 24 hrs by Western blot analysis; assay type: functional, cell-based; summary of the method: as §1
HepG2 [4] = test: Induction of apoptosis in human HepG2 cells assessed as hyperacetylation of p53 at 1 to 10 uM by Western blot analysis; assay type: functional, cell-based; summary of the method: as §1
HepG2 [5] = test: Induction of apoptosis in human HepG2 cells assessed as cleavage of caspase 3 at 1 to 10 uM after 14 hrs by Western blot analysis; assay type: functional, cell-based; summary of the method: as §1
SH-SY5Y [6] = test: cells; assay type: functional, cell-based; conditions: Homo sapiens, 48 h
SH-SY5Y [7] = test: cells; assay type: functional, cell-based; conditions: Homo sapiens, 24 h
HeLa [8] = test: cells; assay type: functional, cell-based; conditions: Homo sapiens, 48 h
HeLa [9] = test: cells; assay type: functional, cell-based; conditions: Homo sapiens, 72 h
HepG2 [10] = test: cells; assay type: functional, cell-based; conditions: Homo sapiens, HepG2, 72 h
HeLa [11] = test: cells; assay type: functional, cell-based; conditions: Homo sapiens, 24 h
HepG2 [12] = test: cells; assay type: functional, cell-based; conditions: Homo sapiens, HepG2, 48 h
HepG2 [13] = test: cells; assay type: functional, cell-based; conditions: Homo sapiens, HepG2, 24 h
Histone deacetylase 8 = target: T1, Histone deacetylase 8 (Homo sapiens, UniProt Q9BY41); test: Inhibition of human recombinant HDAC8 using Fluor de Lys as substrate
T1 sequence (Q9BY41 whole entry): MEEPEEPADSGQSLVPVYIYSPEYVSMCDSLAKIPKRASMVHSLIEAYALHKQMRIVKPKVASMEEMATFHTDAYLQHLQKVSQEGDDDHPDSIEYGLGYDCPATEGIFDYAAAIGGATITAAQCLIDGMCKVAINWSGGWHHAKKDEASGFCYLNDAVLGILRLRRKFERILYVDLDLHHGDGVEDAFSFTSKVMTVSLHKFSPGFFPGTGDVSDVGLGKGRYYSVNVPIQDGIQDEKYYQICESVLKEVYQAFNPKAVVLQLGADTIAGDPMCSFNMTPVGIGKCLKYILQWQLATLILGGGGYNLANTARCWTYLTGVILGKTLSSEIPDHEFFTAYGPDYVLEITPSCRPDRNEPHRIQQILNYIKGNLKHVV

[14] = target: Histone deacetylase 3/Nuclear receptor corepressor 2 (HDAC3/NCoR2) (Homo sapiens, UniProt O15379); test: Inhibition of human recombinant HDAC3/NCoR2 using fluorophore-conjugated substrate Boc-L-Lys(Ac)-AMC; assay type: protein-complex assay
SH-SY5Y [15] = test: Neuroprotective activity against LY294002-induced stress in retinoic acid-differentiated human SH-SY5Y cells assessed as cell survival at 0.5 to 20 uM; assay type: functional, cell-based
Summary of the method: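 SH-SY5Y cells pre-differentiated with retinoic acid, seeded at 2×10^4 cells/well in 1% FBS medium with 5 µM retinoic acid. After 24 h, medium changed to phenol red free 1% FBS medium with 5 µM retinoic acid plus vehicle (DMSO) or 0.5–50 µM inhibitor (final), with or without 100 µM LY294002. Viability by XTT after 24 h. Expressed as percent survival relative to vehicle, four replicates ± SD. Analysed by one-way ANOVA with Dunnett's test.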

SH-SY5Y [16] = test: Cytotoxicity against retinoic acid-differentiated human SH-SY5Y cells assessed as cell survival at 20 uM; assay type: cell-based
Summary of the method: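 SH-SY5Y cells are differentiated for 7–8 days in 1% FBS medium with 10 µM retinoic acid, then seeded at 2×10^4 cells/well in 1% FBS medium with 5 µM RA. After 24 h they go into phenol-red-free 1% FBS/RA medium with DMSO or 0.5–50 µM inhibitor, without or with 100 µM LY294002, for 24 h. Readout: XTT viability as % survival vs vehicle, four replicates ± SD, one-way ANOVA with Dunnett.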

SH-SY5Y [17] = test: cells; assay type: functional, cell-based; conditions: Homo sapiens, 72 h
[18] = target: T2, Histone deacetylase (Homo sapiens) (UniProt Q13547+O15379+Q9UBN7+Q92769+Q9UQL6+Q8WUI4+Q9BY41+Q96DB2+P56524+Q9UKV0+Q969S8); test: Inhibition of HDAC in retinoic acid-differentiated human SH-SY5Y cells assessed as increase in histone H4 acetylation at 1 uM after 24 hrs by Western blot analysis in presence of 100 uM LY294002; assay type: cell-based
[19] = target: T2, Histone deacetylase (Homo sapiens); test: Inhibition of HDAC in retinoic acid-differentiated human SH-SY5Y cells assessed as increase in histone H4 acetylation at 1 uM after 24 hrs by Western blot analysis; assay type: cell-based

Histone deacetylase 3/Nuclear receptor corepressor 2 (HDAC3/NCoR2), sequence (O15379 whole entry): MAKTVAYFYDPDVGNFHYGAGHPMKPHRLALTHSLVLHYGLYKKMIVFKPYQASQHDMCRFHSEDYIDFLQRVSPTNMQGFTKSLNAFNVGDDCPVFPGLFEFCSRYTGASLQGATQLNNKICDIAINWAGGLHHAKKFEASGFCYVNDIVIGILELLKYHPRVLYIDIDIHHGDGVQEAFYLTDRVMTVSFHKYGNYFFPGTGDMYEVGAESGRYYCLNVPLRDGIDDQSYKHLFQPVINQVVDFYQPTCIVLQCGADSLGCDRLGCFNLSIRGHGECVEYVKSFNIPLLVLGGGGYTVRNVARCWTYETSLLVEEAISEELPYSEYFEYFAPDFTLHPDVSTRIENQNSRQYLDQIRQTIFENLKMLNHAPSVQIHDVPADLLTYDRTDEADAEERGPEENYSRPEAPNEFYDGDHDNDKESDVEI
Histone deacetylase 3/Nuclear receptor corepressor 2 (HDAC3/NCoR2), sequence (Q9Y618 whole entry, further chain): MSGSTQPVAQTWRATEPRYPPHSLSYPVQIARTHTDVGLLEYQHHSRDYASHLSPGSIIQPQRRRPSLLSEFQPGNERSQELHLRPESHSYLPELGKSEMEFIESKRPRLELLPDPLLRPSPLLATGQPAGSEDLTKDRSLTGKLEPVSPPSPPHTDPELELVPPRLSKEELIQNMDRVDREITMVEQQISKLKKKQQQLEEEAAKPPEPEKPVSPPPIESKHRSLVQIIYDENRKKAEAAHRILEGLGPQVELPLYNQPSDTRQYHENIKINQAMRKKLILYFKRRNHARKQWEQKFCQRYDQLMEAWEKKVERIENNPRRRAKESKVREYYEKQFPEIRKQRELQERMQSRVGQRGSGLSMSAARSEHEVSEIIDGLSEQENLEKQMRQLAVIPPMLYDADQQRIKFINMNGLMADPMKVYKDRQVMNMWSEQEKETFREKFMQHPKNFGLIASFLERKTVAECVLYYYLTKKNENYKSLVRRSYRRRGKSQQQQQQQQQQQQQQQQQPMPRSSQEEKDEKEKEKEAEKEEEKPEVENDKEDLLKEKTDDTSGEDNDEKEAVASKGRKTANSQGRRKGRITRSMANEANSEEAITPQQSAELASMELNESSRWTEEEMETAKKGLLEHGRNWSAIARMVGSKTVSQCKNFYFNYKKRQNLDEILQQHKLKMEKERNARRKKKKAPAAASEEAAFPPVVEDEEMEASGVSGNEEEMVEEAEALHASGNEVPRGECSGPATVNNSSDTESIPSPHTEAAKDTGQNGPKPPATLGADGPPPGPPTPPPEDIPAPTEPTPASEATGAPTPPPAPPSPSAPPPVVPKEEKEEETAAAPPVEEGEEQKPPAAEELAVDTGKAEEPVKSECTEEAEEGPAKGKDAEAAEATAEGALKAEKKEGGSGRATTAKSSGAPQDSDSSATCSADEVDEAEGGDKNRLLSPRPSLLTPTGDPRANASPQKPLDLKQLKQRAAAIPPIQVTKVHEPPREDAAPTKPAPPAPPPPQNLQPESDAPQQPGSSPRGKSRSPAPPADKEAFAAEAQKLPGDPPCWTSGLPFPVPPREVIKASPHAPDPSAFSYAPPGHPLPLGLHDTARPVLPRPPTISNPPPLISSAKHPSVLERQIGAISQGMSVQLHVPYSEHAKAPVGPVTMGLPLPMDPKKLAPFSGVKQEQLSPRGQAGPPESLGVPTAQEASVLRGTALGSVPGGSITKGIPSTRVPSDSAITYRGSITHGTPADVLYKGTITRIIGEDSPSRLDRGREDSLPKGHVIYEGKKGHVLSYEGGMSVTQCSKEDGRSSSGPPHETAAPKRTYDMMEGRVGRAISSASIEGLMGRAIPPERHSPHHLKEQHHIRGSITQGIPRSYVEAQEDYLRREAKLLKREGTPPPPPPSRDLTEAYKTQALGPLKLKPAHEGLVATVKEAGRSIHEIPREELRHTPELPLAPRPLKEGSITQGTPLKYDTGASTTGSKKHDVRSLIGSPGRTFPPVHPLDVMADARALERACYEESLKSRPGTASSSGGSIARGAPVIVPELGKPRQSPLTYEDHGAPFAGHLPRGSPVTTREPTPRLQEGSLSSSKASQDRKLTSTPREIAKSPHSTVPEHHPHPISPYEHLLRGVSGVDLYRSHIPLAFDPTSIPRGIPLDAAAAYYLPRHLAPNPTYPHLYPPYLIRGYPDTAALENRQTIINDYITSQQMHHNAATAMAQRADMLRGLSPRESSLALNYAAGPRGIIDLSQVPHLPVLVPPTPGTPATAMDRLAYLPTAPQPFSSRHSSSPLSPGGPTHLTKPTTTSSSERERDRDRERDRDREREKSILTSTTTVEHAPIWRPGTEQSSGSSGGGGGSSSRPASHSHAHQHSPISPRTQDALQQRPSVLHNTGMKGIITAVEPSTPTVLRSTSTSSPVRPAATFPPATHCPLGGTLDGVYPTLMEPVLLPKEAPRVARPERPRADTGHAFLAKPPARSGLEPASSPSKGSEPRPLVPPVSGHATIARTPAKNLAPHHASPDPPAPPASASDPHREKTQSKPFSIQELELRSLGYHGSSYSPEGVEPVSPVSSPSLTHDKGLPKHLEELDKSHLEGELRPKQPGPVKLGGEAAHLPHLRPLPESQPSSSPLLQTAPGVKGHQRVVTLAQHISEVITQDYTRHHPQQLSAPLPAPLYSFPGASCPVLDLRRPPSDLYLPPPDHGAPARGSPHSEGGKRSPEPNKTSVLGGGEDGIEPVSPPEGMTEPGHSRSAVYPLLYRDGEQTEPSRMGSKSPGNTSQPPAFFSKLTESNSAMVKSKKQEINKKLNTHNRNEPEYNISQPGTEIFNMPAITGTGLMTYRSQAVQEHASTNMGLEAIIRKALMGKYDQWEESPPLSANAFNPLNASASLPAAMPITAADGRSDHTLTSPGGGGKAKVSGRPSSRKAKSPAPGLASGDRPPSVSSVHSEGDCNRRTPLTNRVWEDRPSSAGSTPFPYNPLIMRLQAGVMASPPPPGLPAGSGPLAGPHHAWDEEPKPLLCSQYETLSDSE
Stromelysin-1, sequence (P08254 whole entry): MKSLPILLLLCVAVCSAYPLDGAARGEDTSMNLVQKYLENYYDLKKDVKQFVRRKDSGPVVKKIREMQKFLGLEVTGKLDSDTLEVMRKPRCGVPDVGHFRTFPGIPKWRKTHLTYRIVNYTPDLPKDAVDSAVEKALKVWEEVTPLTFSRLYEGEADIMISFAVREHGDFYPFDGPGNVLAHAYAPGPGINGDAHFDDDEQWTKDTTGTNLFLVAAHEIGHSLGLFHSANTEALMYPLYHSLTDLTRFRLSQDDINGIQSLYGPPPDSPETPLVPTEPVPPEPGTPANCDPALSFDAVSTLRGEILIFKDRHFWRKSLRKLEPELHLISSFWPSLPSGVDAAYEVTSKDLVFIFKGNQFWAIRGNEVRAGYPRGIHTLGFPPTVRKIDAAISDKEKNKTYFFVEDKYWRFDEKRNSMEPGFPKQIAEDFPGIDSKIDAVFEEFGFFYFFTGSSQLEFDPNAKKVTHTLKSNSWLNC

SMILES: CNC(=O)[C@H](Cc1c[nH]c2ccccc12)NC(=O)[C@@H](CC(=O)NO)CC(C)C [ILOMASTAT]
IC50 [1]: 0.00041 µM
IC50 (Stromelysin-1): 0.00762 µM

SMILES: O=C(CCCCCCC(=O)Nc1ccccc1)NO
Activity (HepG2 [2]): inactive
Activity (HepG2 [3]): Active
Activity (HepG2 [4]): inactive
Activity (HepG2 [5]): Active

EC50 (SH-SY5Y [6]): 23.6 µM
EC50 (SH-SY5Y [7]): > 50 µM
EC50 (HeLa [8]): 9.9 µM
EC50 (HeLa [9]): 4.6 µM
EC50 (HepG2 [10]): 5.9 µM
EC50 (HeLa [11]): 38.3 µM
EC50 (HepG2 [12]): 12.7 µM
EC50 (HepG2 [13]): > 50 µM
IC50 (Histone deacetylase 8): 0.028 µM
IC50 [14]: 0.022 µM
EC50 (SH-SY5Y [17]): 23.1 µM
SMILES: [N-]=[N+]=Nc1ccc(Cn2cc(NC(=O)CCCCCCC(=O)NO)cn2)cc1
Activity (SH-SY5Y [15]): inactive
Activity (SH-SY5Y [16]): Non-toxic

IC50 (Histone deacetylase 8): 0.707 µM
IC50 [14]: 0.073 µM
inhibition [18]: Active
inhibition [19]: Active
SMILES: [N-]=[N+]=Nc1ccc(-c2cc(C(=O)NCCCCCCC(=O)NO)no2)cc1

IC50 (Histone deacetylase 8): 0.487 µM
IC50 [14]: 0.432 µM
SMILES: [N-]=[N+]=NCc1cc(N=[N+]=[N-])cc(C(=O)Nc2ccc(Cn3cc(NC(=O)CCCCCCC(=O)NO)cn3)cc2)c1

IC50 (Histone deacetylase 8): 0.082 µM
IC50 [14]: 0.059 µM
SMILES: O=C(CCCCCCC(=O)Nc1cnn(Cc2ccc([N+](=O)[O-])cc2)c1)NO

IC50 (Histone deacetylase 8): 0.147 µM
IC50 [14]: 0.191 µM
SMILES: CC(C)(C)OC(=O)Nc1ccc(Cn2cc(NC(=O)CCCCCCC(=O)NO)cn2)cc1

EC50 (SH-SY5Y [6]): 22.7 µM
EC50 (SH-SY5Y [7]): > 50 µM
EC50 (HeLa [8]): 10.6 µM
EC50 (HeLa [9]): 5.5 µM
EC50 (HepG2 [10]): 5.5 µM
EC50 (HeLa [11]): 46.6 µM
EC50 (HepG2 [12]): 12.6 µM
EC50 (HepG2 [13]): > 50 µM
IC50 (Histone deacetylase 8): 0.076 µM
IC50 [14]: 0.044 µM
EC50 (SH-SY5Y [17]): 23.2 µM
SMILES: O=C(CCCCCCC(=O)Nc1cnn(Cc2ccccc2)c1)NO
Activity (SH-SY5Y [15]): inactive
Activity (SH-SY5Y [16]): Non-toxic

IC50 [14]: 1.48 µM
SMILES: [N-]=[N+]=NCc1cc(COc2ccc(NC(=O)CCCCCCC(=O)NO)cc2)cc(N=[N+]=[N-])c1
